Experimental data as given in ChEMBL document CHEMBL1142350, “From rigid cyclic templates to conformationally stabilized acyclic scaffolds. Part I: the discovery of CCR3 antagonist development candidate BMS-639623 with picomolar inhibition potency against eosinophil chemotaxis” (Bioorg Med Chem Lett, 2008).

Tests used:
[1] = molecular target: T1, C-C chemokine receptor type 3 (Homo sapiens, UniProt P51677); assay: Displacement of [125I]eotaxin from human CCR3 receptor expressed in CHO cells; format: cell-based
T1 sequence (P51677 whole entry): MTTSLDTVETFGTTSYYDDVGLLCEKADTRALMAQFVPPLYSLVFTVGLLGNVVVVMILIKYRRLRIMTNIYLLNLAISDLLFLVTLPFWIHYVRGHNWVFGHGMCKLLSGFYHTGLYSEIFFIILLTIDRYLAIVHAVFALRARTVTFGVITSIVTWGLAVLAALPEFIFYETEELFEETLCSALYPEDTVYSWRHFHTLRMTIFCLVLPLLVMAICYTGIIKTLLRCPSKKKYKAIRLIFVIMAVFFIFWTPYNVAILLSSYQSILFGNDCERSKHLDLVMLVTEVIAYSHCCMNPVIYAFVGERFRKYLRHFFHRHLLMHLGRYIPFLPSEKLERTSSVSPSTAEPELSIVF

Cytochrome P450 2D6 = Cytochrome P450 2D6 (Homo sapiens, UniProt P10635)
Chain of Cytochrome P450 2D6 (P10635 whole entry): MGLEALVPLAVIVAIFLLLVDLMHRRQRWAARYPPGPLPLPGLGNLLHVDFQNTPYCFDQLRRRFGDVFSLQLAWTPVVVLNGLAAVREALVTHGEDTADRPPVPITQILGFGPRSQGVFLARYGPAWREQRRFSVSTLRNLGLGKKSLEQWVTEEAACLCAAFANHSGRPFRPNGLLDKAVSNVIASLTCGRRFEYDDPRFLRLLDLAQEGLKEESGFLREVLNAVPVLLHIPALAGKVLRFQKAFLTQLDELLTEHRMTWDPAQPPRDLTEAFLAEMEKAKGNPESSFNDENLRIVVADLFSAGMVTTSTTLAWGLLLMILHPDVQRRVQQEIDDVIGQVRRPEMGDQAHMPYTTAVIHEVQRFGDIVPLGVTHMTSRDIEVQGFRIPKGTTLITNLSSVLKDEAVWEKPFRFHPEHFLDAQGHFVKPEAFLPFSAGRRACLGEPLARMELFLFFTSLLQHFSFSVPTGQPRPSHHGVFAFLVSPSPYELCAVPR

[2] = Bioavailability in chimpanzee at 2 mg/kg, po; format: ADME, organism-based, Pan troglodytes; details: in vivo
[3] = Bioavailability in rat at 50 mg/kg, po; format: ADME, organism-based; details: in vivo
[4] = AUC in rat at 50 mg/kg, po; format: ADME, organism-based; parameters: dose 50 mg/kg, route oral; details: plasma
[5] = Bioavailability in dog at 10 mg/kg, po; format: ADME, organism-based, Canis lupus familiaris; details: in vivo
Cynomolgus monkey = assay: Reduction of eosinophilia in Ascaris suum-challenged cynomolgus monkey at 5 mg/kg, po bid 2 hrs administered before pathogen challenge after 10 hrs; format: functional, Macaca fascicularis; parameters: scale not given: the % may be the effect or the level left
How it was run: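 Cross-over design in five cynomolgus monkeys given vehicle or compound orally at 5 mg/kg b.i.d., 2 h before and 10 h after Ascaris suum aerosol challenge. Bronchoalveolar lavage was done 24 h after challenge and eosinophils were counted. Trough plasma levels were measured.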

[6] = AUC in cynomolgus monkey at 10 mg/kg, po; format: ADME, organism-based, Macaca fascicularis; parameters: dose 10 mg/kg, route oral; details: plasma
[7] = Cmax in dog at 10 mg/kg, po; format: ADME, organism-based, Canis lupus familiaris; parameters: dose 10 mg/kg, route oral; details: in vivo
[8] = Cmax in mouse at 10 mg/kg, po; format: ADME, organism-based; parameters: dose 10 mg/kg, route oral; details: in vivo
[9] = Bioavailability in mouse at 10 mg/kg, po; format: ADME, organism-based; details: in vivo
[10] = molecular target: T1, C-C chemokine receptor type 3; assay: Antagonist activity at human CCR3 receptor in human eosinophil assessed as inhibition of eotaxin-stimulated intracellular calcium flux; format: functional, cell-based
[11] = Cmax in rat at 50 mg/kg, po; format: ADME, organism-based; parameters: dose 50 mg/kg, route oral; details: in vivo
[12] = AUC in mouse at 10 mg/kg, po; format: ADME, organism-based; parameters: dose 10 mg/kg, route oral; details: plasma
[13] = AUC in dog at 10 mg/kg, po; format: ADME, organism-based, Canis lupus familiaris; parameters: dose 10 mg/kg, route oral; details: plasma
[14] = Cmax in cynomolgus monkey at 10 mg/kg, po; format: ADME, organism-based, Macaca fascicularis; parameters: dose 10 mg/kg, route oral; details: in vivo
[15] = Cmax in chimpanzee at 2 mg/kg, po; format: ADME, organism-based, Pan troglodytes; parameters: dose 2 mg/kg, route oral; details: in vivo
[16] = Bioavailability in cynomolgus monkey at 10 mg/kg, po; format: ADME, organism-based, Macaca fascicularis; details: in vivo
[17] = AUC in chimpanzee at 2 mg/kg, po; format: ADME, organism-based, Pan troglodytes; parameters: dose 2 mg/kg, route oral; details: plasma
[18] = Metabolic stability assessed as clearance in human liver microsomes; format: ADME, Microsome
[19] = molecular target: T2, C-C chemokine receptor type 3 (Homo sapiens) (UniProt P51677); assay: Displacement of [125I]eotaxin from human CCR3 receptor expressed in CHO cells at 0.3 uM; format: cell-based
T2 sequence (whole entry): T1 sequence (P51677 whole entry)

IC50 [1] [nM]	IC50 (Cytochrome P450 2D6) [nM]	SMILES	also measured
1.2	–	Cc1cc(NC(=O)N[C@H](C)CCN2CCC[C@@H](Cc3ccc(F)cc3)C2)cc(-c2nnnn2C)c1	–
1.5	–	CC(=O)c1cc(NC(=O)N[C@H](C)CCN2CCC[C@@H](Cc3ccc(F)cc3)C2)cc(-c2nnnn2C)c1	–
0.7	–	C[C@H](CCN1CCC[C@@H](Cc2ccc(F)cc2)C1)NC(=O)Nc1cc(-c2nnnn2C)cc(C(C)(C)O)c1	CLhep predicted [18]: 12 mL/min/kg
5.8	–	CC(=O)c1cc(NC(=O)N[C@@H](C)CCN2CCC[C@@H](Cc3ccc(F)cc3)C2)cc(C(C)=O)c1	–
2	–	CCc1cc(NC(=O)N[C@H](C)CCN2CCC[C@@H](Cc3ccc(F)cc3)C2)cc(-c2nnnn2C)c1	–
2.7	–	CC(=O)c1cc(NC(=O)N[C@H](C)CCN2CCC[C@@H](Cc3ccc(F)cc3)C2)cc(C(C)=O)c1	–
1.7	–	C[C@H](CCN1CCC[C@@H](Cc2ccc(F)cc2)C1)NC(=O)Nc1cc(Br)cc(-c2nnnn2C)c1	–

The remaining lines, values behind:

SMILES	IC50 [1] [nM]	IC50 (Cytochrome P450 2D6) [nM]	also measured
C[C@H](CCN1CCC[C@@H](Cc2ccc(F)cc2)C1)NC(=O)Nc1cc(-n2cccn2)cc(-n2cccn2)c1	1.7	3000	–
C[C@H](CC(=O)N1CCC[C@@H](Cc2ccc(F)cc2)C1)NC(=O)Nc1cccc(-c2nnnn2C)c1	4.2	4400	–
C[C@@H](NC(=O)Nc1cccc(-c2nnnn2C)c1)[C@@H](O)CN1CCC[C@@H](Cc2ccc(F)cc2)C1	–	2600	bioavailability [2]: 16%; bioavailability [3]: 45%; AUC [4]: 21.3 µM·h; bioavailability [5]: 17%; Activity (Cynomolgus monkey): 82%; AUC [6]: 1.05 µM·h; Cmax [7]: 926 nM; Cmax [8]: 1540 nM; bioavailability [9]: 57%; IC50 [10]: 0.87 nM; Cmax [11]: 3170 nM; AUC [12]: 3.15 µM·h; AUC [13]: 2.74 µM·h; Cmax [14]: 561 nM; Cmax [15]: 173 nM; bioavailability [16]: 19%; AUC [17]: 0.639 µM·h
C[C@H](CCN1CCC[C@@H](Cc2ccc(F)cc2)C1)NC(=O)Nc1cccc(-c2nnnn2C)c1	1.3	–	–
C[C@@H](CCN1CCC[C@@H](Cc2ccc(F)cc2)C1)NC(=O)Nc1cccc(-c2nnnn2C)c1	4	–	–
CC[C@H](CCN1CCC[C@@H](Cc2ccc(F)cc2)C1)NC(=O)Nc1cc(-c2nnnn2C)cc(C(C)(C)O)c1	2.4	8200	CLhep predicted [18]: 15 mL/min/kg
CCc1cc(NC(=O)NCCCN2CCC[C@@H](Cc3ccc(F)cc3)C2)cc(-c2nnnn2C)c1	1	–	–
C[C@@H](CC(=O)N1CCC[C@@H](Cc2ccc(F)cc2)C1)NC(=O)Nc1cccc(-c2nnnn2C)c1	–	> 100000	Activity [19]: 37%
CCC[C@H](CCN1CCC[C@@H](Cc2ccc(F)cc2)C1)NC(=O)Nc1cc(-c2nnnn2C)cc(C(C)(C)O)c1	1.5	1000	CLhep predicted [18]: 17 mL/min/kg
CCc1cc(NC(=O)N[C@H](C)[C@H](CN2CCC[C@@H](Cc3ccc(F)cc3)C2)N(C)C)cc(-c2nnnn2C)c1	0.5	–	–
CC(C)c1cc(NC(=O)N[C@H](C)CCN2CCC[C@@H](Cc3ccc(F)cc3)C2)cc(-c2nnnn2C)c1	2.6	–	–
O=C(NCCCN1CCC[C@@H](Cc2ccc(F)cc2)C1)Nc1cc(-n2cccn2)cc(-n2cccn2)c1	1.6	2800	–
C[C@H](CCN1CCC[C@@H](Cc2ccc(F)cc2)C1)NC(=O)Nc1cc(-n2ccnn2)cc(-n2ccnn2)c1	2	–	–
CC(C)c1cc(NC(=O)NCCCN2CCC[C@@H](Cc3ccc(F)cc3)C2)cc(-c2nnnn2C)c1	2.6	–	–
